Assay results pooled from the literature.
Target: Serine/threonine-protein kinase PAK 5 (PAK5, Homo sapiens, UniProt Q9P286)

Structure (SMILES) | assay | setting | remaining binding
O=C(NCCCC1CCCCC1)c1ccc(CNC(=O)c2cnn(-c3ccccc3)c2C(F)(F)F)cc1 | cell-free assay, competition with immobilised ligand | 0.1 µM | 100%
O=C(NCCCN1CCOCC1)c1ccc(Nc2ncc(Cl)c(-c3ccc(Cl)s3)n2)cc1 | binding, competition with immobilised ligand | 1 µM | 73%
O=C(Nc1c[nH]nc1C(=O)NC1CCNCC1)c1cc(F)cc(F)c1 | binding, competition with immobilised ligand | 1 µM | 100%
CN(C)c1ncnc(-c2ccc3nc(Nc4cc(CN5CCN(C(=O)CC(F)(F)F)CC5)ccn4)[nH]c3c2)c1Cl | cell-free assay, competition with immobilised ligand | 1 µM | 85%
F[C@@H]1CCN(c2nccc(-c3cnn4ncccc34)n2)C1 | binding | 1 µM | 100%
Nc1ncc2c(n1)-c1c([nH]c3ccc(C#CC4CC4)cc13)CCCC2 | binding, competition with immobilised ligand | 1 µM | 97%
CCN1CCN(Cc2ccc(C(=O)Nc3ccc(C)c(Oc4ccc5c(c4)CC(=O)N5)c3)cc2C(F)(F)F)CC1 | binding, competition with immobilised ligand | 1 µM | 86%
c1cncc(-c2cccc(Nc3nccc(NC4CCCCC4)n3)c2)c1 | binding, competition with immobilised ligand | 10 µM | 76%
N[C@H]1CCN(c2nccc(-c3cnn4ncccc34)n2)C1 | binding | 1 µM | 100%
C[C@@H]1CN(c2cc(-c3n[nH]c4ccc(OC5(C)CC5)cc34)ncn2)C[C@H](C)O1 | cell-free assay, competition with immobilised ligand | 0.1 µM | 86%
COc1cnc(Nc2cccc(S(N)(=O)=O)c2)nc1N1CCN(c2ccccc2)CC1 | binding, competition with immobilised ligand | 1 µM | 69%
CS(=O)(=O)c1cc(C2(NC(=O)c3cncc4c3cnn4-c3ccc(F)cc3)CC2)ccn1 | cell-free assay, competition with immobilised ligand | 1 µM | 100%
COc1ccnn2ncc(-c3ccnc(N(C)C)n3)c12 | binding | 1 µM | 94%
CNCc1ccccc1-c1csc([C@H](C)Nc2nc(C)nc3cc(OC)c(OC)cc23)c1 | cell-free assay, competition with immobilised ligand | 1 µM | 100%
CN(CCCC(F)(F)F)c1nccc(-c2cnn3ncccc23)n1 | binding | 1 µM | 100%
COc1ccc2c(O[C@@H]3C[C@H]4C(=O)N[C@]5(C(=O)O)CC5/C=C\CCCCC[C@H](NC(=O)OC5CCCC5)C(=O)N4C3)cc(-c3csc(NC(=O)C(C)C)n3)nc2c1C (some centres unmarked) | cell-free assay, competition with immobilised ligand | 1 µM | 100%
Cc1cnn2ncc(-c3ccnc(N(C)C)n3)c2c1 | binding | 1 µM | 0%
O=C(NCCCN1CCOCC1)c1ccc(Nc2nccc(-c3cc4ccccc4s3)n2)cc1 | binding, competition with immobilised ligand | 1 µM | 81%
c1cnn2ncc(-c3ccnc(N4CCC45COC5)n3)c2c1 | binding | 1 µM | 85%
O=C(c1ccc(Nc2ncc(Cl)c(-c3ccc(Cl)s3)n2)cc1)N1CCC(N2CCCC2)CC1 | binding, competition with immobilised ligand | 1 µM | 58%
